These results are taken from ChEMBL document CHEMBL1671691 (Antimicrob Agents Chemother, 2010).

Molecules are shown by their SMILES.

For this assay, the system named is Influenza A virus. Nature of the assay: Antiviral activity against adamantane-, oseltamivir-, zanamivir-susceptible Influenza A virus (A/Georgia/17/2006(H1N1)) infected in MDCK cells assessed as inhibition of viral replication after 3 days by microscopic analysis using crystal violet stain. It is filed as functional, organism-based. The following applies: 72 h. In outline: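 Confluent MDCK-ATCC monolayers infected with virus diluted to give 15–45 plaques/well. Adsorption 1 h at 37°C without drug, then washed. Overlaid with 0.8% agarose in MEM containing drug plus TPCK-trypsin: 3 μg/ml for seasonal viruses, 2 μg/ml for 2009 A(H1N1). Incubated 3 days at 37°C, 5% CO2. Ethanol-fixed, crystal violet-stained, plaques counted. EC50 by curve fit; duplicates on three occasions, mean ± SD.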

With `NC(=O)c1ncn([C@@H]2O[C@H](CO)[C@@H](O)[C@H]2O)n1` [RIBAVIRIN], the 50% effective concentration (EC50) came to 4.92 µM.
